Measurements reported in ChEMBL document CHEMBL4706553, “Discovery of potent small molecule PROTACs targeting mutant EGFR” (Eur J Med Chem, 2020).
Activity calls are given as the source filed them.

How the values were obtained:
[1] = test system: Protein cereblon/Epidermal growth factor receptor (Homo sapiens), P00533+Q96SW2 [UNDEFINED MUTATION]; assay: Protac activity at CRBN/EGFR del19 mutant in human HCC827 cells assessed as induction of EGFR degradation at 333 nM measured after 24 hrs by Western blot analysis; assay type: cell-based
Method in brief: (§1)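 HCC827 cells seeded at 0.5–1 × 10⁶ per well, grown 24 h, then treated at the stated concentrations for 24 h. EGFR^del19 level by Western blot with anti-EGFR antibody and β-actin loading control.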

[2] = test system: HCC827; assay: Antiproliferative activity against human HCC827 cells expressing EGFR del19 mutant assessed as cell growth inhibition measured after 72 hrs by MTT assay; assay type: functional, cell-based; conditions: HCC827, 72 h
Method in brief: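 HCC827 cells were kept in RPMI-1640 with 10% heat-inactivated FBS, 1% sodium pyruvate, 1% glutamine and 1% penicillin-streptomycin at 37 °C and 5% CO₂, seeded at 3000–8000/well and rested 24 h. Compounds were applied as a concentration series for 72 h. MTT (5 mg/mL stock in PBS) was given for 4 h, then medium was removed and DMSO added. IC50 came from nonlinear regression (log inhibitor vs response).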

[3] = test system: A-431; assay: Antiproliferative activity against human A431 cells expressing wild type EGFR assessed as cell growth inhibition measured after 72 hrs by MTT assay; assay type: functional, cell-based; conditions: A-431, 72 h
Method in brief: (§2)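 Cells were seeded at 3000–8000/well and allowed 24 h, then exposed to serial compound concentrations for 72 h. MTT (5 mg/mL stock in PBS) was added for 4 h, supernatant removed and DMSO added. IC50, defined as 50% growth inhibition, was derived by nonlinear regression (log inhibitor vs response).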

[4] = test system: NCI-H1975; assay: Antiproliferative activity against human H1975 cells expressing EGFR L858R/T790M mutant assessed as cell growth inhibition measured after 72 hrs by MTT assay; assay type: functional, cell-based; conditions: NCI-H1975, 72 h
Method in brief: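 MTT assay on H1975 cells grown in RPMI-1640 with 10% heat-inactivated FBS and 1% penicillin-streptomycin at 37 °C and 5% CO₂. Cells were seeded at 3000–8000 per well and left 24 h, then exposed to a concentration series for 72 h. MTT (5 mg/mL stock in PBS) was added for 4 h, supernatant removed and formazan dissolved in DMSO. IC50 was fitted by nonlinear regression (log inhibitor vs response).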

[5] = test system: HepG2; assay: Antiproliferative activity against human HepG2 cells expressing VEGFR2 assessed as cell growth inhibition measured after 72 hrs by MTT assay; assay type: functional, cell-based; conditions: HepG2, 72 h; method in brief: as §2
[6] = test system: Protein cereblon/Epidermal growth factor receptor (Homo sapiens), P00533+Q96SW2 [UNDEFINED MUTATION]; assay: Protac activity at CRBN/EGFR del19 mutant in human HCC827 cells assessed as induction of EGFR degradation at 33 nM measured after 24 hrs by Western blot analysis; assay type: cell-based; method in brief: as §1
[7] = test system: von Hippel-Lindau disease tumor suppressor/Epidermal growth factor receptor (Homo sapiens), P00533+P40337 [L858R,T790M]; assay: Protac activity at VHL/EGFR L858R/T790M mutant in human H1975 cells assessed as induction of degradation of EGFR at 333 nM incubated for 48 hrs measured after compound wash-out for 48 hrs by Western blot analysis; assay type: cell-based; conditions: NCI-H1975
Method in brief: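 H1975 cells (RPMI-1640, 10% heat-inactivated FBS) exposed to 333 nM for 48 h. Medium then replaced with compound-free medium, and lysates collected at the stated times. EGFR read by Western blot; n = 2.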

[8] = target: von Hippel-Lindau disease tumor suppressor/Epidermal growth factor receptor (Homo sapiens, UniProt P00533+P40337); assay: Protac activity at VHL/EGFR del19 mutant in human HCC827 cells assessed as induction of EGFR degradation measured after 48 hrs by Western blot analysis; assay type: cell-based
Method in brief: (§3)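 HCC827 cells seeded at 0.5–1 × 10⁶ per well, then treated at the stated concentrations for 48 h. EGFR by Western blot; n = 3. DC₅₀ (concentration giving 50% EGFR loss) by nonlinear regression, log(inhibitor) vs response.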

[9] = test system: von Hippel-Lindau disease tumor suppressor/Epidermal growth factor receptor (Homo sapiens), P00533+P40337 [UNDEFINED MUTATION]; assay: Protac activity at VHL/EGFR del19 mutant in human HCC827 cells assessed as induction of EGFR degradation at 33 nM measured after 24 hrs by Western blot analysis; assay type: cell-based; method in brief: as §1
[10] = test system: von Hippel-Lindau disease tumor suppressor/Epidermal growth factor receptor (Homo sapiens), P00533+P40337 [L858R,T790M]; assay: Protac activity at VHL/EGFR L858R/T790M mutant in human H1975 cells assessed as maximal induction of degradation of EGFR incubated for 48 hrs by Western blot analysis relative to control; assay type: cell-based; conditions: NCI-H1975
Method in brief: (§4)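 H1975 cells exposed to the stated concentrations for 48 h. EGFR by Western blot; n = 3. DC₅₀ by nonlinear regression, log(inhibitor) vs response.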

[11] = test system: von Hippel-Lindau disease tumor suppressor/Epidermal growth factor receptor (Homo sapiens), P00533+P40337 [UNDEFINED MUTATION]; assay: Protac activity at VHL/EGFR del19 mutant in human HCC827 cells assessed as maximal induction of EGFR degradation at 33 nM measured after 48 hrs by Western blot analysis; assay type: cell-based; method in brief: as §3
[12] = test system: von Hippel-Lindau disease tumor suppressor/Epidermal growth factor receptor (Homo sapiens), P00533+P40337 [UNDEFINED MUTATION]; assay: Protac activity at VHL/EGFR del19 mutant in human HCC827 cells assessed as induction of EGFR degradation at 33 nM by Western blot analysis; assay type: cell-based; conditions: time 12-72 hrs, TDE = time-dependent effect
Method in brief: (§5)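 Time course in HCC827 cells at 33 nM, with protein harvested at each stated time point. EGFR^del19 detected by Western blot.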

[13] = test system: von Hippel-Lindau disease tumor suppressor/Epidermal growth factor receptor (Homo sapiens), P00533+P40337 [UNDEFINED MUTATION]; assay: Protac activity at VHL/EGFR del19 mutant in human HCC827 cells assessed as induction of EGFR degradation at 33 nM incubated for 24 hrs measured following drug wash-out for 24 hrs by Western blot analysis; assay type: cell-based
Method in brief: (§6)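 HCC827 cells (RPMI-1640, 10% heat-inactivated FBS, 1% sodium pyruvate, 1% glutamine, 37 °C, 5% CO₂) treated at 33 nM for 24 h. Medium then replaced with compound-free medium, and protein harvested at the stated times. EGFR read by Western blot; n = 2.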

[14] = test system: von Hippel-Lindau disease tumor suppressor/Epidermal growth factor receptor (Homo sapiens), P00533+P40337 [UNDEFINED MUTATION]; assay: Protac activity at VHL/EGFR del19 mutant in human HCC827 cells assessed as induction of EGFR degradation at 333 nM measured after 24 hrs by Western blot analysis; assay type: cell-based; method in brief: as §1
[15] = target: von Hippel-Lindau disease tumor suppressor/Epidermal growth factor receptor (Homo sapiens, UniProt P00533+P40337, T790M/L858R); assay: Protac activity at VHL/EGFR L858R/T790M mutant in human H1975 cells assessed as induction of degradation of EGFR incubated for 48 hrs by Western blot analysis; assay type: cell-based; conditions: nci-h1975; method in brief: as §4
[16] = test system: von Hippel-Lindau disease tumor suppressor/Epidermal growth factor receptor (Homo sapiens), P00533+P40337 [UNDEFINED MUTATION]; assay: Protac activity at VHL/EGFR del19 mutant in human HCC827 cells assessed as induction of EGFR degradation at 33 to 333 nM measured after 24 hrs by Western blot analysis; assay type: cell-based; conditions: dose 33-333 nM; method in brief: as §1
[17] = target: T1, Protein cereblon/Epidermal growth factor receptor (Homo sapiens, UniProt P00533+Q96SW2); assay: Protac activity at CRBN/EGFR in human A431 cells assessed as induction of degradation of EGFR at 0.1 to 3.3 uM incubated for 48 hrs by Western blot analysis; assay type: cell-based; conditions: A-431, dose 0.1-3.3 µM
[18] = test system: Protein cereblon/Epidermal growth factor receptor (Homo sapiens), P00533+Q96SW2 [UNDEFINED MUTATION]; assay: Protac activity at CRBN/EGFR del19 mutant in human HCC827 cells assessed as induction of EGFR degradation at 0.033 uM pretreated with autophagy inhibitor, chloroquine for 2 hrs followed by incubation with compound for 24 hrs by Western blot analysis; assay type: cell-based
[19] = test system: Protein cereblon/Epidermal growth factor receptor (Homo sapiens), P00533+Q96SW2 [UNDEFINED MUTATION]; assay: Protac activity at CRBN/EGFR del19 mutant in human HCC827 cells assessed as induction of EGFR degradation at 0.033 uM pretreated with proteasome inhibitor, MG132 for 2 hrs followed by incubation with compound for 24 hrs by Western blot analysis; assay type: cell-based
[20] = test system: Protein cereblon/Epidermal growth factor receptor (Homo sapiens), P00533+Q96SW2 [UNDEFINED MUTATION]; assay: Protac activity at CRBN/EGFR del19 mutant in human HCC827 cells assessed as induction of EGFR degradation at 0.033 uM pretreated with ubiquitination inhibitor, MLN4924 for 2 hrs followed by incubation with compound for 24 hrs by Western blot analysis; assay type: cell-based
[21] = test system: Protein cereblon/Epidermal growth factor receptor (Homo sapiens), P00533+Q96SW2 [UNDEFINED MUTATION]; assay: Protac activity at CRBN/EGFR del19 mutant in human HCC827 cells assessed as maximal induction of EGFR degradation at 33 nM measured after 48 hrs by Western blot analysis; assay type: cell-based; method in brief: as §3
[22] = target: T1, Protein cereblon/Epidermal growth factor receptor; assay: Protac activity at CRBN/EGFR del19 mutant in human HCC827 cells assessed as induction of EGFR degradation measured after 48 hrs by Western blot analysis; assay type: cell-based; method in brief: as §3
[23] = test system: Protein cereblon/Epidermal growth factor receptor (Homo sapiens), P00533+Q96SW2 [UNDEFINED MUTATION]; assay: Protac activity at CRBN/EGFR del19 mutant in human HCC827 cells assessed as induction of EGFR degradation at 0.033 uM pretreated with CRBN ligand, lenalidomide for 2 hrs followed by incubation with compound for 24 hrs by Western blot analysis; assay type: cell-based
[24] = test system: Protein cereblon/Epidermal growth factor receptor (Homo sapiens), P00533+Q96SW2 [UNDEFINED MUTATION]; assay: Protac activity at CRBN/EGFR del19 mutant in human HCC827 cells assessed as induction of EGFR degradation at 0.033 uM pretreated with EGFR inhibitor, F for 2 hrs followed by incubation with compound for 24 hrs by Western blot analysis; assay type: cell-based
[25] = test system: Protein cereblon/Epidermal growth factor receptor (Homo sapiens), P00533+Q96SW2 [UNDEFINED MUTATION]; assay: Protac activity at CRBN/EGFR del19 mutant in human HCC827 cells assessed as induction of EGFR degradation at 33 nM incubated for 24 hrs measured following compound wash-out for 24 to 48 hrs by Western blot analysis; assay type: cell-based; method in brief: as §6
[26] = test system: Protein cereblon/Epidermal growth factor receptor (Homo sapiens), P00533+Q96SW2 [UNDEFINED MUTATION]; assay: Protac activity at CRBN/EGFR del19 mutant in human HCC827 cells assessed as induction of EGFR degradation at 33 nM by Western blot analysis; assay type: cell-based; conditions: time 12-72 hrs, TDE = time-dependent effect; method in brief: as §5

| SMILES | Activity [1] | IC50 [2] [µM] | IC50 [3] [µM] | IC50 [4] [µM] | IC50 [5] [µM] | Activity [6] | other results |
| --- | --- | --- | --- | --- | --- | --- | --- |
| O=C1CCC(N2Cc3c(NC(=O)CCCCCCCN4CCN(c5ccc(Nc6ncc7nc(Nc8ccccc8)n(C8CCCC8)c7n6)cc5)CC4)cccc3C2=O)C(=O)N1 (stereo not drawn) | inactive | 0.00261 | 0.24 | 3.78 | > 5 | Active |  |
| CN(CCOCCOCCOCCOCCN1CCN(c2ccc(Nc3ncc4nc(Nc5ccccc5)n(C5CCCC5)c4n3)cc2)CC1)CC(=O)Nc1cccc2c1CN(C1CCC(=O)NC1=O)C2=O (stereo not drawn) | inactive | 0.00283 | 2.72 | 3.34 | > 5 | Active |  |
| Cc1ncsc1-c1ccc(CNC(=O)[C@@H]2C[C@@H](O)CN2C(=O)[C@@H](NC(=O)CCCCCCCN2CCN(c3ccc(Nc4ncc5nc(Nc6ccccc6)n(C6CCCC6)c5n4)cc3)CC2)C(C)(C)C)cc1 |  | 0.00076 | 0.33 | 0.97 | > 5 |  | Activity [7]: Active; DC50 [8]: 0.00354 µM; Activity [9]: Active; Emax [10]: 80.3%; Emax [11]: 74.8%; Activity [12]: Tde; Activity [13]: Active; Activity [14]: inactive; DC50 [15]: 0.151 µM |
| Cc1ncsc1-c1ccc(CNC(=O)[C@@H]2C[C@@H](O)CN2C(=O)[C@@H](NCCOCCOCCN2CCN(c3ccc(Nc4ncc5nc(Nc6ccccc6)n(C6CCCC6)c5n4)cc3)CC2)C(C)(C)C)cc1 |  | 0.0535 |  | 1.1 | > 5 |  | Activity [16]: inactive |
| CN(CCOCCOCCOCCN1CCN(c2ccc(Nc3ncc4nc(Nc5ccccc5)n(C5CCCC5)c4n3)cc2)CC1)CC(=O)Nc1cccc2c1CN(C1CCC(=O)NC1=O)C2=O (stereo not drawn) | inactive | 0.002 | 1.86 | 3.18 | > 5 | Active | Activity [17]: inactive; Activity [18]: inactive; Activity [19]: Active; Activity [20]: inactive; Emax [21]: 82%; DC50 [22]: 0.00191 µM; Activity [23]: inactive; Activity [24]: inactive; Activity [25]: inactive; Activity [26]: Tde |
| C=CC(=O)Nc1cc(Nc2nccc(-c3cn(C)c4ccccc34)n2)c(OC)cc1N(C)CCN(C)C [OSIMERTINIB] |  | 0.00097 | […] | […] |  |  |  |
